Experiment [1] can be described thus: Cytotoxicity against human HCT15 cells assessed as growth inhibition after 72 hrs by MTT assay. In kind it is functional. The following applies: HCT-15, 72 h. (Tetrazolium dyes change colour on reduction, which living cells bring about.)
Experiment [2] has as its system SN12C. Briefly: Cytotoxicity against human SN12C cells assessed as growth inhibition after 72 hrs by MTT assay. Type of experiment: functional. Put shortly: (§1)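 NCI 60-cell-line panel screen. Compounds were tested at 5 concentrations in 10-fold dilution (10^-4 to 10^-8 M) across the full panel. GI50 was taken as the molar concentration giving 50% inhibition of net cell growth.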

Experiment [3] relates to NCI-H23. Briefly: Cytotoxicity against human NCI-H23 cells assessed as growth inhibition after 72 hrs by MTT assay. In kind it is functional. The following applies: NCI-H23, 72 h.
Experiment [4] has as its system Jurkat. The experiment is described as follows: Induction of apoptosis in human Jurkat cells assessed as caspase-3 activation at 500 nM after 6 to 24 hrs by plate reader analysis. In kind it is functional, cell-based. In outline: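 Jurkat cells were treated with 500 nM compound for 6 h and 24 h, then lysed. Lysates were incubated with pNA-conjugated substrates: Ac-DEVD (caspase-3), Ac-IETD (caspase-8) and LEHD (caspase-9). pNA release was read at 405 nm and normalized to Bradford protein. Results are expressed as fold increase over untreated control.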

The subject of experiment [5] is MOLT-4. The experiment is described as follows: Cytotoxicity against human MOLT4 cells assessed as growth inhibition after 72 hrs by MTT assay. In kind it is functional. The following applies: MOLT-4, 72 h.
Experiment [6] has as its system SR. The experiment is described as follows: Cytotoxicity against human SR cells assessed as growth inhibition after 72 hrs by MTT assay. In kind it is functional. In outline:
as §1

For experiment [7], the system named is TK-10. Briefly: Cytotoxicity against human TK10 cells assessed as growth inhibition after 72 hrs by MTT assay. Type of experiment: functional. To be noted: TK-10, 72 h. Put shortly:
as §1

For experiment [8], the system named is Jurkat. The experiment is described as follows: Cell cycle arrest in human Jurkat cells assessed as accumulation at G2/M phase at 0.5 uM after 24 hrs by propidium iodide staining-based flow cytometry (reference value: 21.9%). Type of experiment: functional.
The test system of experiment [9] is SK-OV-3. The experiment is described as follows: Cytotoxicity against human SKOV3 cells assessed as growth inhibition after 72 hrs by MTT assay. In kind it is functional. To be noted: SK-OV-3, 72 h. Put shortly:
as §1

The subject of experiment [10] is NCI-H322M. Briefly: Cytotoxicity against human NCI-H322M cells assessed as growth inhibition after 72 hrs by MTT assay. Type of experiment: functional.
For experiment [11], the system named is MDA-MB-231. Briefly: Cytotoxicity against human MDA-MB-231 cells assessed as growth inhibition after 72 hrs by MTT assay. The following applies: MDA-MB-231, 72 h. Type of experiment: functional.
Experiment [12] deals with U-251. Briefly: Cytotoxicity against human U251 cells assessed as growth inhibition after 72 hrs by MTT assay. Type of experiment: functional. The following applies: U-251, 72 h. In outline:
as §1

The test system of experiment [13] is MDA-MB-468. The experiment is described as follows: Cytotoxicity against human MDA-MB-468 cells assessed as growth inhibition after 72 hrs by MTT assay. Type of experiment: functional. To be noted: MDA-MB-468, 72 h.
Experiment [14] can be described thus: Cytotoxicity against human UO31 cells assessed as growth inhibition after 72 hrs by MTT assay. Type of experiment: functional. The following applies: UO-31, 72 h. In outline:
as §1

In experiment [15] the test system is Jurkat. The experiment is described as follows: Cell cycle arrest in human Jurkat cells assessed as accumulation at G1 phase at 0.5 uM after 24 hrs by propidium iodide staining-based flow cytometry (reference value: 62.6%). Type of experiment: functional. A general note: Flow cytometry measures light scatter and fluorescence of single cells or particles in a stream.

Experiment [16] relates to Jurkat. The experiment is described as follows: Induction of apoptosis in human Jurkat cells assessed as mitochondrial membrane potential depolarization after 24 hrs by JC-1 staining-based flow cytometry. In kind it is functional, cell-based. In outline: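 After 24 h of treatment, Jurkat cells were resuspended in HBSS and stained with JC-1. Flow cytometry measured the percentage of cells with low potential (green monomer fluorescence). Mean ± SEM of 3 experiments.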

Experiment [17] has as its system A-431. Briefly: Cytotoxicity against human A431 cells assessed as growth inhibition after 72 hrs by MTT assay. In kind it is functional. To be noted: A-431, 72 h. Put shortly: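 Cells were grown in medium with 10% heat-inactivated FBS plus penicillin/streptomycin: RPMI-1640 for Jurkat and CEM, DMEM for A-431, HAM's F12 for LoVo. The doxorubicin-resistant LoVo subclone was kept with 0.1 µg/mL doxorubicin. Cells were seeded at 5x10^3 per well and pre-incubated 24 h at 37 °C.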

In experiment [18] the test system is MCF7. Briefly: Cytotoxicity against human MCF7 cells assessed as growth inhibition after 72 hrs by MTT assay. Type of experiment: functional. To be noted: MCF7, 72 h.
In experiment [19] the target is T1, DNA topoisomerase 1 (Homo sapiens) (UniProt P11387).
T1 sequence (whole entry): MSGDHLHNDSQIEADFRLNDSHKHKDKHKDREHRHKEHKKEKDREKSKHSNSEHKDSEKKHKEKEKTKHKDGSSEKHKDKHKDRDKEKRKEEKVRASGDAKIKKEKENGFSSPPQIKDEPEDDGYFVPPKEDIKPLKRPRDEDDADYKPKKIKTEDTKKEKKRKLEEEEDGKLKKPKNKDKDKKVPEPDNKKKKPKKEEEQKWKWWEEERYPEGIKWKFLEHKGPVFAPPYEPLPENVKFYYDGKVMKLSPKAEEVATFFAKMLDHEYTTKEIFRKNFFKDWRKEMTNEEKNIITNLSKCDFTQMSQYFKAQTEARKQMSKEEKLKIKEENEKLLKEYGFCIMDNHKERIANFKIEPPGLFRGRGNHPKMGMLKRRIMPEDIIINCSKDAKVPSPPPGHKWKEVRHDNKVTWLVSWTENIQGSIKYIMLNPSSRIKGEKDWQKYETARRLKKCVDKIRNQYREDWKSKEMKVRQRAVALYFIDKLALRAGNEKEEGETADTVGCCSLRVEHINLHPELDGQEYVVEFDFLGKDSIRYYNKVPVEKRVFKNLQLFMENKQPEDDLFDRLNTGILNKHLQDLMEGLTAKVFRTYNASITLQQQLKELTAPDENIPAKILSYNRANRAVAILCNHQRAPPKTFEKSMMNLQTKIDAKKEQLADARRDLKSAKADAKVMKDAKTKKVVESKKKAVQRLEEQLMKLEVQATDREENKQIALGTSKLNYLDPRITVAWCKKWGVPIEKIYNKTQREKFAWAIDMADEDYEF
Briefly: Inhibition of human DNA topoisomerase 1-mediated DNA single strand cleavage at 5 to 100 uM after 30 mins by agarose gel electrophoresis relative to untreated control. Put shortly: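 Reactions were set up as for relaxation: human topoisomerase I, 0.250 µg pBR322, compound 5-100 µM, 37 °C for 30 min, stopped with SDS/proteinase K. Samples were run on 0.8% agarose containing 0.5 µg/mL ethidium bromide, then destained in water, so that cleaved/nicked DNA could be detected under UV.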

In experiment [20] the test system is IGROV-1. The experiment is described as follows: Cytotoxicity against human IGROV1 cells assessed as growth inhibition after 72 hrs by MTT assay. Type of experiment: functional. To be noted: IGROV-1, 72 h.
The nature of experiment [21]: Cytotoxicity against human OVCAR5 cells assessed as growth inhibition after 72 hrs by MTT assay. Type of experiment: functional. To be noted: OVCAR-5, 72 h. In outline: as §1
Experiment [22] deals with SF-539. The experiment is described as follows: Cytotoxicity against human SF539 cells assessed as growth inhibition after 72 hrs by MTT assay. In kind it is functional. To be noted: SF-539, 72 h. In outline: as §1
The subject of experiment [23] is Jurkat. Briefly: Induction of apoptosis in human Jurkat cells assessed as loss of plasma membrane asymmetry at 250 to 500 nM after 6 hrs by annexin V-FITC/propidium iodide staining-based flow cytofluorimetric analysis. In kind it is functional, cell-based. Put shortly:
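Jurkat cells were incubated with 250 or 500 nM compound for 6 h or 24 h. They were then double-stained with Annexin V-FITC and propidium iodide and analysed by flow cytometry (488 nm excitation; emission 525 and 585 nm). Mean ± SEM of 3 experiments.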

Experiment [24] deals with NCI-H226. The experiment is described as follows: Cytotoxicity against human NCI-H226 cells assessed as growth inhibition after 72 hrs by MTT assay. In kind it is functional. The following applies: NCI-H226, 72 h.

The term GI50 denotes the concentration at which growth is held to half of that of the control.

The source made the active and inactive calls. The rule behind the calls is not given here.

Take `COc1ccc2c(c1)nnc1c3cccnc3[nH]c21`: the GI50 stood at 2260 nM in experiment [1]; 1630 nM in experiment [2]; 5500 nM in experiment [3]; 29 nM in experiment [5]; 31 nM in experiment [6]; 4520 nM in experiment [7]. Also, the GI50 stood at 2690 nM in [9]; 10000 nM in experiment [10]; 1420 nM in [11]; 930 nM in experiment [12]; 67 nM in [13]; 120 nM in experiment [14]. For the same compound, the GI50 in experiment [17] came to 2350 nM; in experiment [18], 230 nM; in [20] it was 310 nM; in experiment [21], 5720 nM; in experiment [22], 640 nM; in experiment [24], 2620 nM. The result in experiment [4] and in experiment [19] was Active. Further, the Activity is 38.2% in [8], 33.2% in experiment [15] and “Dose-dependent effect” in [16]. For the same compound, the outcome in [23] was inactive.

Consider `O=Nc1c2cccnc2n2nnc3ccc(Cl)cc3c12`, for which the 50% growth inhibitory concentration (GI50) in experiment [1] is 960 nM; in experiment [2] it was 1460 nM; in [3] it was 1170 nM; in [5], 18 nM; in experiment [6], 17 nM; in [7], 940 nM. Besides, the GI50 in experiment [9] worked out at 2980 nM; in experiment [10], 8600 nM; in [11] it was 680 nM; in [12] it was 1270 nM; in [13], 140 nM; in experiment [14], 650 nM. In addition, the GI50 in [18] was 570 nM; in experiment [20] it was 1350 nM; in experiment [21], 1380 nM; in experiment [22] it was 1890 nM; in experiment [24], 2190 nM.

In the case of `COc1cc2nnn3c4ncccc4c(N=O)c3c2cc1OC`, the 50% growth inhibitory concentration (GI50) was 1620 nM in [1]; 1800 nM in experiment [2]; 2220 nM in [3]; under 10 nM in [5]; 18 nM in [6]; 5260 nM in experiment [7]. Also, the concentration for 50% growth inhibition (GI50) amounted to 4020 nM in experiment [9]; 22700 nM in experiment [10]; 2600 nM in experiment [11]; 600 nM in experiment [12]; 160 nM in experiment [13]; 400 nM in experiment [14]. Besides, the concentration for 50% growth inhibition (GI50) in experiment [17] is 1410 nM; in [18], 260 nM; in experiment [20], 1940 nM; in experiment [21] it was 2690 nM; in experiment [22], 1820 nM; in experiment [24], 3700 nM. For the same compound, the result in [4] and in experiment [19] was Active. The Activity in [8] is 54.3%; in experiment [15], 21%; in experiment [16], “Dose-dependent effect”. For the same compound, the outcome in experiment [23] was inactive.

For `COc1cc2nnc3c4cccnc4[nH]c3c2cc1OC`, the GI50 in experiment [1] came out at 1430 nM; in experiment [2], 2270 nM; in [3], 2340 nM; in experiment [5], 18 nM; in [6], 39 nM; in [7] it was 2380 nM. Moreover, the GI50 turned out to be 2290 nM in [9]; 20600 nM in experiment [10]; 2690 nM in experiment [11]; 920 nM in experiment [12]; 230 nM in experiment [13]; 490 nM in experiment [14]. In addition, the GI50 in experiment [18] is 340 nM; in experiment [20] it was 1730 nM; in experiment [21] it was 2530 nM; in experiment [22] it was 1730 nM; in experiment [24], 1940 nM.

Consider `COc1ccc2c(c1)nnn1c3ncccc3c(N=O)c21`, for which the GI50 in experiment [1] is 3130 nM; in experiment [2], 1400 nM; in experiment [3] it was 5170 nM; in experiment [5], 9.4 nM; in [6] it was 9 nM; in experiment [7], 5080 nM. In addition, the 50% growth inhibitory concentration (GI50) worked out at 1680 nM in experiment [9]; 9670 nM in [10]; 1260 nM in [11]; 720 nM in experiment [12]; 32 nM in experiment [13]; 76 nM in experiment [14]. Also, the GI50 amounted to 930 nM in [17]; 130 nM in experiment [18]; 110 nM in experiment [20]; 8020 nM in experiment [21]; 470 nM in [22]; 4140 nM in [24]. Further, the outcome in [4] and in experiment [19] was Active. Moreover, the Activity in experiment [8] was 44.7%; in experiment [15], 28.1%; in experiment [16] it was “Dose-dependent effect”. In experiment [23], the result was inactive.

For the origin of these results see ChEMBL document CHEMBL3351507, “11H-Pyrido[3',2':4,5]pyrrolo[3,2-c]cinnoline and pyrido[3',2':4,5]pyrrolo[1,2-c][1,2,3]benzotriazine: two new ring systems with antitumor activity” (2014).
